In EPA's CvTdb concentration-time database:

Key:
Mouse [1] = assay: concentration in plasma after dosing; conditions: 10 min; dosed: 2-Hydroxy-4-methoxybenzophenone; 50 mg/kg; iv; Female; B6C3F1
Mouse [2] = assay: concentration in plasma after dosing; conditions: 10 min; dosed: 2-Hydroxy-4-methoxybenzophenone; 50 mg/kg; iv; Male; B6C3F1
Rat [3] = assay: concentration in plasma after dosing; conditions: dosed: 2-Hydroxy-4-methoxybenzophenone, 8 mg/kg, iv, Female, F344
Mouse [4] = assay: concentration in plasma after dosing; conditions: 10 min; dosed: 2-Hydroxy-4-methoxybenzophenone; 500 mg/kg; oral; Female; B6C3F1
Rat [5] = assay: concentration in plasma after dosing; conditions: 10 min; dosed: Nitrite; 80 mg/kg; oral; Female; F344
Rat [6] = assay: concentration in plasma after dosing; conditions: dosed: Nitrite, 80 mg/kg, oral, Female, F344
Rat [7] = assay: concentration in plasma after dosing; conditions: dosed: Nitrite, 20 mg/kg, iv, Male, F344
Rat [8] = assay: concentration in plasma after dosing; conditions: 2 min; dosed: Nitrite; 80 mg/kg; oral; Female; F344
Rat [9] = assay: concentration in kidney after dosing; conditions: 6 h; dosed: Fluorotelomer alcohol 8+2; 80 mg/kg; oral; Female; Harlan Sprague Dawley
Rat [10] = assay: concentration in plasma after dosing; conditions: dosed: Fluorotelomer alcohol 8+2, 12 mg/kg, oral, Male, Harlan Sprague Dawley
Rat [11] = assay: concentration in liver after dosing; conditions: 12 h; dosed: Fluorotelomer alcohol 8+2; 80 mg/kg; oral; Female; Harlan Sprague Dawley
Rat [12] = assay: concentration in brain after dosing; conditions: 12 h; dosed: Perfluorooctanoic acid; 80 mg/kg; oral; Female; Harlan Sprague Dawley
Rat [13] = assay: concentration in kidney after dosing; conditions: 3 h; dosed: Fluorotelomer alcohol 8+2; 24 mg/kg; oral; Male; Harlan Sprague Dawley
Rat [14] = assay: concentration in kidney after dosing; conditions: 12 h; dosed: Perfluorooctanoic acid; 12 mg/kg; oral; Male; Harlan Sprague Dawley
Rat [15] = assay: concentration in liver after dosing; conditions: 12 h; dosed: Perfluorooctanoic acid; 80 mg/kg; oral; Female; Harlan Sprague Dawley
Rat [16] = assay: concentration in kidney after dosing; conditions: 12 h; dosed: Potassium Perfluorobutane Sulfonate; 20 mg/kg; oral; Male; Harlan Sprague Dawley
Rat [17] = assay: concentration in plasma after dosing; conditions: 1.5 h; dosed: Potassium Perfluorobutane Sulfonate; 4 mg/kg; iv; Male; F344
mouse [18] = assay: concentration in blood after dosing; conditions: dosed: benzo[a]pyrene, 15 mg/kg, oral, C57BL/6J
How it was run: (§1)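 Data points giving concentration or amount against time came from published in vivo toxicokinetic studies and from two structured collections. PubMed searching, classifier screening and manual review located the studies. Most points were digitised from plot screenshots using WebPlotDigitizer, the rest were copied from tables, and all keep their reported units.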

monkey = assay: concentration in blood after dosing; conditions: dosed: methanol, inhalation, duration: 6 hr, male, Macaca mulatta
How it was run: as §1

human = assay: concentration in blood after dosing
How it was run: as §1

COc1ccc(C(=O)c2ccccc2)c(O)c1 [2-Hydroxy-4-methoxybenzophenone]
Conditions	concentration in plasma [ng/mL]
Mouse [1]	8410
Mouse [2]	11900
Mouse [4]	535

Rat [3]
Conditions	concentration in plasma [ng/mL]
0.25 h	120
4 h	75.6

O=N[O-] [Nitrite]
Conditions	concentration in plasma [ng/mL]
Rat [5]	22900
Rat [8]	7000

concentration in plasma [ng/mL]
Conditions	0.75 h	1 h	2 h	2 min
Rat [6]	–	11200	12200	–
Rat [7]	3400	–	–	14300

O=C(O)C(F)(F)C(F)(F)C(F)(F)C(F)(F)C(F)(F)C(F)(F)C(F)(F)F [Perfluorooctanoic acid]
Conditions	concentration in brain [ng/g]	concentration in kidney [ng/g]	concentration in liver [ng/g]
Rat [9]	–	1730	–
Rat [11]	–	–	487
Rat [12]	1280	–	–
Rat [13]	–	317	–
Rat [14]	–	26900	–
Rat [15]	–	–	64300

Rat [10]
Conditions	concentration in plasma [ng/mL]
0.5 h	108
9 h	851

O=S(=O)([O-])C(F)(F)C(F)(F)C(F)(F)C(F)(F)F.[K+] [Potassium Perfluorobutane Sulfonate]
Conditions	concentration in kidney [ng/g]	concentration in plasma [ng/mL]
Rat [16]	3610	–
Rat [17]	–	17300

c1ccc2c(c1)cc1ccc3cccc4ccc2c1c34 [benzo[a]pyrene]
mouse [18]
Conditions	concentration in blood [ng/mL]
0.4576 h	68.9
0.4733 h	61
0.9942 h	148
1.01 h	190
1.436 h	196
1.452 h	276
1.957 h	239
1.989 h	253
3.014 h	282
3.046 h	85
4.04 h	258
4.072 h	15.5
4.94 h	8.52
5.934 h	6.45
6.013 h	252
9.028 h	65.1
11.99 h	18.4
14.99 h	6.86

CO [methanol]
monkey
Conditions	concentration in blood [ng/mL]
0.5142 h, 2000 ppm	54500
0.5644 h, 1200 ppm	35700
1.044 h, 1200 ppm	31200
1.066 h, 2000 ppm	52700
1.558 h, 1200 ppm	31400
1.603 h, 2000 ppm	47700
2.036 h, 1200 ppm	27700
2.065 h, 2000 ppm	39000
3.014 h, 1200 ppm	21100
3.019 h, 2000 ppm	40300
4.525 h, 1200 ppm	14300
4.556 h, 2000 ppm	24100
6.067 h, 2000 ppm	16300
6.073 h, 1200 ppm	10300
8.074 h, 2000 ppm	9200
8.076 h, 1200 ppm	7660
10 h, 1200 ppm	7870
10.06 h, 2000 ppm	7580
97 s, 1200 ppm	38600
101 s, 2000 ppm	65800

CC(C)(C)O [tert-butyl alcohol]
human, inhalation, duration: 4 hr
Conditions	concentration in blood [nM]
1.944 h, dosed: methyl tert-butyl ether, 4.5 ppm	1930
1.995 h, dosed: methyl tert-butyl ether, 38.7 ppm	22200
2.028 h, dosed: ethyl tert-butyl ether, 40.6 ppm	12800
2.045 h, dosed: ethyl tert-butyl ether, 4.5 ppm	1690
3.934 h, dosed: methyl tert-butyl ether, 4.5 ppm	1730
3.985 h, dosed: methyl tert-butyl ether, 38.7 ppm	17800
4.023 h, dosed: ethyl tert-butyl ether, 4.5 ppm	1620
4.023 h, dosed: ethyl tert-butyl ether, 40.6 ppm	11000
5.95 h, dosed: methyl tert-butyl ether, 4.5 ppm	1580
6.001 h, dosed: methyl tert-butyl ether, 38.7 ppm	12500
6.034 h, dosed: ethyl tert-butyl ether, 4.5 ppm	1170
6.034 h, dosed: ethyl tert-butyl ether, 40.6 ppm	9280
7.952 h, dosed: methyl tert-butyl ether, 4.5 ppm	917
7.96 h, dosed: ethyl tert-butyl ether, 4.5 ppm	1100
7.977 h, dosed: ethyl tert-butyl ether, 40.6 ppm	8400
8.017 h, dosed: methyl tert-butyl ether, 38.7 ppm	10000
9.972 h, dosed: ethyl tert-butyl ether, 4.5 ppm	771
9.972 h, dosed: ethyl tert-butyl ether, 40.6 ppm	6190
10.03 h, dosed: methyl tert-butyl ether, 38.7 ppm	8310
11.93 h, dosed: ethyl tert-butyl ether, 4.5 ppm	905
11.98 h, dosed: ethyl tert-butyl ether, 40.6 ppm	5880
12.05 h, dosed: methyl tert-butyl ether, 38.7 ppm	5730
18 s, dosed: methyl tert-butyl ether, 4.5 ppm	2660
20 s, dosed: methyl tert-butyl ether, 38.7 ppm	21800
23.91 h, dosed: ethyl tert-butyl ether, 40.6 ppm	2670
23.99 h, dosed: methyl tert-butyl ether, 38.7 ppm	1140
61 s, dosed: ethyl tert-butyl ether, 4.5 ppm	1870
61 s, dosed: ethyl tert-butyl ether, 40.6 ppm	14300

human, dosed: methyl tert-butyl ether, oral
Conditions	concentration in blood [nM]
0.9669 h, 5 mg	463
1.015 h, 15 mg	1880
1.979 h, 15 mg	1700
1.982 h, 5 mg	430
2.968 h, 15 mg	1580
2.972 h, 5 mg	391
3.958 h, 15 mg	1510
3.961 h, 5 mg	370
5.915 h, 5 mg	318
5.962 h, 15 mg	1230
7.92 h, 5 mg	290
7.966 h, 15 mg	983
9.925 h, 5 mg	236
9.97 h, 15 mg	937
11.95 h, 15 mg	806
12.01 h, 5 mg	199
23.95 h, 15 mg	268
23.99 h, 5 mg	53.5
